# Reference: ChEMBL document CHEMBL4689842, “EUbOPEN Chemogenomics Library wave 1” (2021)
# Tested on: Fibroblast
# Experiment: Multiplex assay against human fibroblast
# Type: toxicity, cell-based
# How it was run: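 At seeding, live cells were stained with Hoechst33342, BioTracker Green Microtubule Cytoskeleton Dye, MitoTracker Red and Annexin V Alexa Fluor 680. After compound addition they were imaged on a CQ1 microscope at 37°C and 5% CO2, and CellPathfinder machine-learning gating sorted them into Hoechst high-intensity objects or normal cells, with normal cells further split into healthy, pyknosed or fragmented nuclei and pyknosed cells into mitotic or apoptotic. Tubulin, mitochondrial-mass and membrane-permeability phenotypes are given as per cents of cells with healthy nuclei.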
# [1] = 12 h, 1 µM, compound concentration 1 uM, replicate 1
# [2] = 12 h, 1 µM, compound concentration 1 uM, replicate 2
# [3] = 12 h, 10 µM, compound concentration 10 uM, replicate 1
# [4] = 12 h, 10 µM, compound concentration 10 uM, replicate 2
# [5] = 24 h, 1 µM, compound concentration 1 uM, replicate 1
# [6] = 24 h, 1 µM, compound concentration 1 uM, replicate 2
# [7] = 24 h, 10 µM, compound concentration 10 uM, replicate 1
# [8] = 24 h, 10 µM, compound concentration 10 uM, replicate 2
smiles,measurement,setting,value
Cc1ccc2nc(NCCN)c3ncc(C)n3c2c1.O=C(O)C(F)(F)F.O=C(O)C(F)(F)F,Population Apoptotic (%),[1],78%
same,Population Fragmented Nuclei (%),[1],28%
same,Population Healthy Nuclei (%),[1],60%
same,Population Hoechst High Intensity Objects (%),[1],11%
same,Population Membrane Permeable-Phenotype (%),[1],5%
same,Population Mitochondria Different-Phenotype (%),[1],1%
same,Population Mitotic Cells (%),[1],21%
same,Population Normal (%),[1],88%
same,Population Tubulin-Different-Phenotype (%),[1],3%
same,Total Cell Count,[1],243
same,Population Apoptotic (%),[2],50%
same,Population Fragmented Nuclei (%),[2],65%
same,Population Healthy Nuclei (%),[2],23%
same,Population Hoechst High Intensity Objects (%),[2],51%
same,Population Membrane Permeable-Phenotype (%),[2],11%
same,Population Mitochondria Different-Phenotype (%),[2],22%
same,Population Mitotic Cells (%),[2],50%
same,Population Normal (%),[2],48%
same,Population Pyknosed Nuclei (%),[2],10%
same,Population Tubulin-Different-Phenotype (%),[2],11%
same,Total Cell Count,[2],78
same,Population Apoptotic (%),[3],76%
same,Population Fragmented Nuclei (%),[3],33%
same,Population Healthy Nuclei (%),[3],52%
same,Population Hoechst High Intensity Objects (%),[3],21%
same,Population Membrane Permeable-Phenotype (%),[3],5%
same,Population Mitochondria Different-Phenotype (%),[3],3%
same,Population Mitotic Cells (%),[3],23%
same,Population Normal (%),[3],78%
same,Population Pyknosed Nuclei (%),[3],13%
same,Population Tubulin-Different-Phenotype (%),[3],11%
same,Total Cell Count,[3],309
same,Population Apoptotic (%),[4],66%
same,Population Fragmented Nuclei (%),[4],57%
same,Population Healthy Nuclei (%),[4],26%
same,Population Hoechst High Intensity Objects (%),[4],36%
same,Population Membrane Permeable-Phenotype (%),[4],6%
same,Population Mitochondria Different-Phenotype (%),[4],33%
same,Population Mitotic Cells (%),[4],33%
same,Population Normal (%),[4],63%
same,Population Pyknosed Nuclei (%),[4],15%
same,Population Tubulin-Different-Phenotype (%),[4],46%
same,Total Cell Count,[4],90
same,Population Apoptotic (%),[5],64%
same,Population Fragmented Nuclei (%),[5],22%
same,Population Healthy Nuclei (%),[5],59%
same,Population Hoechst High Intensity Objects (%),[5],11%
same,Population Membrane Permeable-Phenotype (%),[5],4%
same,Population Mitochondria Different-Phenotype (%),[5],0%
same,Population Mitotic Cells (%),[5],35%
same,Population Normal (%),[5],88%
same,Population Pyknosed Nuclei (%),[5],17%
same,Population Tubulin-Different-Phenotype (%),[5],2%
same,Total Cell Count,[5],253
same,Population Apoptotic (%),[6],66%
same,Population Fragmented Nuclei (%),[6],64%
same,Population Healthy Nuclei (%),[6],27%
same,Population Hoechst High Intensity Objects (%),[6],43%
same,Population Membrane Permeable-Phenotype (%),[6],0%
same,Population Mitochondria Different-Phenotype (%),[6],20%
same,Population Mitotic Cells (%),[6],33%
same,Population Normal (%),[6],56%
same,Population Pyknosed Nuclei (%),[6],8%
same,Population Tubulin-Different-Phenotype (%),[6],0%
same,Total Cell Count,[6],65
same,Population Apoptotic (%),[7],81%
same,Population Fragmented Nuclei (%),[7],35%
same,Population Healthy Nuclei (%),[7],50%
same,Population Hoechst High Intensity Objects (%),[7],23%
same,Population Membrane Permeable-Phenotype (%),[7],5%
same,Population Mitochondria Different-Phenotype (%),[7],0%
same,Population Mitotic Cells (%),[7],18%
same,Population Normal (%),[7],76%
same,Population Pyknosed Nuclei (%),[7],13%
same,Population Tubulin-Different-Phenotype (%),[7],3%
same,Total Cell Count,[7],370
same,Population Apoptotic (%),[8],77%
same,Population Fragmented Nuclei (%),[8],47%
same,Population Healthy Nuclei (%),[8],35%
same,Population Hoechst High Intensity Objects (%),[8],39%
same,Population Membrane Permeable-Phenotype (%),[8],15%
same,Population Mitochondria Different-Phenotype (%),[8],15%
same,Population Mitotic Cells (%),[8],22%
same,Population Normal (%),[8],60%
same,Population Pyknosed Nuclei (%),[8],16%
same,Population Tubulin-Different-Phenotype (%),[8],52%
same,Total Cell Count,[8],88
